According to ChEMBL document CHEMBL1765029, “Synthesis and biological evaluation of estradiol linked pyrrolo[2,1-c][1,4]benzodiazepine (PBD) conjugates as potential anticancer agents” (2011):
Counter-ions that a name gives are not always drawn. Calls of active or inactive are those of the source. No cut-off for these calls is given here.

Columns and labels:
MCF7 [1] = assay: Cell cycle arrest in human MCF7 cells assessed as accumulation at G2/M phase using propidium iodide staining at 4 uM after 24 hrs by flow cytometry; type: functional
Outline: (§1)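 MCF-7 cells (5 × 10⁵ per 60 mm dish) grown 24 h, then exposed to 4 µM compound for a further 24 h; DMSO-treated control. Cells trypsinised, fixed in ice-cold 70% ethanol at 4 °C for 30 min, RNase-treated (1 mg/mL, 37 °C, 30 min), stained with propidium iodide/citrate/Triton X-100. DNA content read on 20,000 events by flow cytometry; percent cells per phase reported.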

A2780 = assay: Cytotoxicity against human A2780 cells by sulforhodamine B method; type: functional
MCF7 [2] = assay: Cell cycle arrest in human MCF7 cells assessed as accumulation at S phase using propidium iodide staining at 4 uM after 24 hrs by flow cytometry; type: functional; outline: as §1
KB = assay: Cytotoxicity against human KB cells by sulforhodamine B method; type: functional
HOP-62 = assay: Cytotoxicity against human HOP62 cells by sulforhodamine B method; type: functional
SiHa = assay: Cytotoxicity against human SiHa cells by sulforhodamine B method; type: functional
PC-3 = assay: Cytotoxicity against human PC3 cells by sulforhodamine B method; type: functional
MCF7 [3] = assay: Cell cycle arrest in human MCF7 cells assessed as accumulation at G1 phase using propidium iodide staining at 4 uM after 24 hrs by flow cytometry; type: functional; outline: as §1
A549 = assay: Cytotoxicity against human A549 cells by sulforhodamine B method; type: functional
COLO 205 = assay: Cytotoxicity against human COLO205 cells by sulforhodamine B method; type: functional
MCF7 [4] = assay: Cytotoxicity against human MCF7 cells by sulforhodamine B method; type: functional
MCF7 [5] = assay: Cytotoxicity against human MCF7 cells at 4 uM after 24 hrs by MTT assay; type: functional, cell-based
Outline: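 MCF-7 cells seeded at 10,000 per well, incubated overnight, then treated at 4 µM for 24 h; DMSO control. Medium replaced with MTT, 2 h at 37 °C. Formazan solubilised in extraction buffer, absorbance read at 570 nm, expressed as percent viability.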

[6] = Cytotoxicity against human DWD cells by sulforhodamine B method; type: functional
[7] = Cytotoxicity against human Gurav cells by sulforhodamine B method; type: functional
ZR-75-1 = assay: Cytotoxicity against human ZR-75-1 cells by sulforhodamine B method; type: functional
MCF7 [8] = assay: Cell cycle arrest in human MCF7 cells assessed as accumulation at G0 phase using propidium iodide staining at 4 uM after 24 hrs by flow cytometry; type: functional; outline: as §1
MCF7 [9] = assay: Reduction in Cdk1 protein level in human MCF7 cells at 4 uM after 24 hrs by Western blot analysis; type: functional, cell-based
Outline: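 MCF-7 cells (5 × 10⁵ per 60 mm dish) grown 24 h, then treated at 4 µM for 24 h. Lysis in ice-cold RIPA buffer with protease/phosphatase inhibitors; protein measured by Bradford. Fifty µg per lane resolved on 12% SDS-PAGE and transferred to PVDF. Blocked 2 h, primary antibody overnight at 4 °C, chemiluminescent detection; β-actin as loading control.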

| Compound | Activity (MCF7 [1]) | GI50 (A2780) | Activity (MCF7 [2]) | GI50 (KB) | GI50 (HOP-62) | GI50 (SiHa) | GI50 (PC-3) | Activity (MCF7 [3]) | GI50 (A549) | GI50 (COLO 205) | GI50 (MCF7 [4]) | Activity (MCF7 [5]) | GI50 [6] | GI50 [7] | GI50 (ZR-75-1) | Activity (MCF7 [8]) | Activity (MCF7 [9]) |
| --- | --- | --- | --- | --- | --- | --- | --- | --- | --- | --- | --- | --- | --- | --- | --- | --- | --- |
| COc1cc2c(cc1OCCCN1CCN(CCCOc3ccc4c(c3)CC[C@@H]3[C@@H]4CC[C@]4(C)[C@@H](O)CC[C@@H]34)CC1)N=C[C@@H]1CCCN1C2=O | 24.01% | 1300 nM | 25.2% | 190 nM | 1140 nM | 130 nM | 140 nM | 47.9% | 120 nM | 130 nM | 110 nM | Active | 120 nM | 140 nM | 120 nM | 2.84% |  |
| COc1cc2c(cc1OCCCCCN1CCN(CCCCCOc3ccc4c(c3)CC[C@@H]3[C@@H]4CC[C@]4(C)[C@@H](O)CC[C@@H]34)CC1)N=C[C@@H]1CC(F)(F)CN1C2=O |  | 160 nM |  | 810 nM | 170 nM | 190 nM | 190 nM |  | 130 nM | 170 nM | 140 nM |  | 1320 nM | 150 nM | 120 nM |  |  |
| COc1cc2c(cc1OCCCN1CCN(CCCOc3ccc4c(c3)CC[C@@H]3[C@@H]4CC[C@]4(C)[C@@H](O)CC[C@@H]34)CC1)N=C[C@@H]1C[C@@H](F)CN1C2=O | 24.33% | < 100 nM | 24.01% | 120 nM | 110 nM | 150 nM | < 100 nM | 50.53% | < 100 nM | 130 nM | < 100 nM | Active | 100 nM | 110 nM | < 100 nM | 0.87% |  |
| COc1cc2c(cc1OCCCOc1ccc3c(c1)CC[C@@H]1[C@@H]3CC[C@]3(C)[C@@H](O)CC[C@@H]13)N=C[C@@H]1C[C@@H](F)CN1C2=O |  | 170 nM |  | 2160 nM | 180 nM | 2120 nM | 190 nM |  | 180 nM | 160 nM | 140 nM |  | 1700 nM | 190 nM | 140 nM |  |  |
| COc1cc2c(cc1OCc1cn(CCCCCOc3ccc4c(c3)CC[C@@H]3[C@@H]4CC[C@]4(C)[C@@H](O)CC[C@@H]34)nn1)N=C[C@@H]1CC(F)(F)CN1C2=O | 21.8% | 1800 nM | 22.3% | 190 nM | 190 nM | 1210 nM | 170 nM | 55% | 170 nM | 160 nM | 110 nM | Active | 180 nM | 190 nM | 180 nM | 0.74% |  |
| COc1cc2c(cc1OCCCOc1ccc3c(c1)CC[C@@H]1[C@@H]3CC[C@]3(C)[C@@H](O)CC[C@@H]13)N=C[C@@H]1CCCN1C2=O |  | 1190 nM |  | 2110 nM | 2230 nM | 2120 nM | 2080 nM |  | 2100 nM | 160 nM | 170 nM |  | 170 nM | 2050 nM | 1190 nM |  |  |
| COc1cccc2c1C(=O)c1c(O)c3c(c(O)c1C2=O)C[C@@](O)(C(=O)CO)C[C@@H]3O[C@H]1C[C@H](N)[C@H](O)[C@H](C)O1 [DOXORUBICIN HYDROCHLORIDE] |  | 160 nM |  | 170 nM | 140 nM | 170 nM |  |  |  | 140 nM | 170 nM |  | 100 nM | 170 nM |  |  |  |
| COc1cc2c(cc1OCc1cn(CCCOc3ccc4c(c3)CC[C@@H]3[C@@H]4CC[C@]4(C)[C@@H](O)CC[C@@H]34)nn1)N=C[C@@H]1CC(F)(F)CN1C2=O |  | 1270 nM |  | 190 nM | 180 nM | 1120 nM | 140 nM |  | 170 nM | 140 nM | 110 nM |  | 170 nM | 170 nM | 170 nM |  |  |
| C[C@]12CC[C@@H]3c4ccc(O)cc4CC[C@H]3[C@@H]1CC[C@@H]2O [ESTRADIOL] | 23.8% |  | 25.26% |  |  |  |  | 50% |  |  |  | Active |  |  |  | 0.83% | Active |
